Measurements: ChEMBL document CHEMBL1128333, “Derivatives of cis-2-amino-8-hydroxy-1-methyltetralin: mixed 5-HT1A-receptor agonists and dopamine D2-receptor antagonists” (J Med Chem, 1995)

Assays:
[1] = molecular target: T1, 5-hydroxytryptamine receptor 1A (Rattus norvegicus, UniProt P19327); experiment: Binding affinity for 5-hydroxytryptamine 1A receptor in rat brain tissue using [3H]8-OH-DPAT as radioligand; assay type: tissue-based
T1 sequence (P19327 whole entry): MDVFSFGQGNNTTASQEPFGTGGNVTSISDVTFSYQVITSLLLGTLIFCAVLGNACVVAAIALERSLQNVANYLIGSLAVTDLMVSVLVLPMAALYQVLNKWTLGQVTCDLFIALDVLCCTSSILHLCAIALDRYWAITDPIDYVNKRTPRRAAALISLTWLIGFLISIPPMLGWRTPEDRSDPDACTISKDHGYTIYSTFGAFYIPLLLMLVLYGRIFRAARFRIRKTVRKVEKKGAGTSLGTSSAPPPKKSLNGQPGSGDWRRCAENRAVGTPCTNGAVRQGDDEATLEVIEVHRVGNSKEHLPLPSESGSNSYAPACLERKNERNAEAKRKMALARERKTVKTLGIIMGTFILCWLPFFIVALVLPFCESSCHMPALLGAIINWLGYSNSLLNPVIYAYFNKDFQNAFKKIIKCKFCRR
Summary of the method: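 Membranes from male Sprague–Dawley rat cortex plus hippocampus, homogenized in 50 mM Tris-HCl with 4.0 mM CaCl2 and 5.7 mM ascorbic acid, pH 7.5, and preincubated 10 min at 37 °C with 10 μM pargyline. Assay used 5 mg/mL tissue and 2 nM [3H]-8-OH-DPAT, 10 min at 37 °C. Nonspecific binding was defined with 10 μM 5-HT. Bound ligand was separated on GF/B filters and counted; data were fitted by nonlinear regression.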

Rattus norvegicus [2] = species on record: Rattus norvegicus; experiment: Ratio of turnover (DOPAC to DA) in rat brain striatum compared to control.; assay type: functional
Summary of the method: (§1)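 Male Sprague–Dawley rats (260–310 g) received compound sc in 0.9% NaCl; saline controls. Rats were decapitated 35–45 min post-injection, and hippocampus and striatum were dissected and frozen. Tissue was homogenized in 0.1 M perchloric acid with α-methyl-5-hydroxytryptophan as internal standard, centrifuged and filtered, then analysed by HPLC-EC at 0.85 V (mobile phase pH 2.69, 35 °C). Values are percent of control, mean ± SEM.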

Rattus norvegicus [3] = species on record: Rattus norvegicus; experiment: Ratio of serotonin turnover (5HIAA to 5-HT) in rat brain hippocampus compared to control; assay type: functional; summary of the method: as §1
Rattus norvegicus [4] = experiment: Change in body temperature in rats after subcutaneous administration; assay type: functional
Summary of the method: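 Rectal temperature was taken with an electrical thermometer, probe inserted 3.5 cm, before and 30 min after sc injection in 0.9% NaCl. Values are the change from the preinjection reading, analysed by Tukey HSD versus saline-treated rats. Male Sprague–Dawley rats, 260–310 g.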

Rattus norvegicus [5] = experiment: Forepaw treading (FPT) behavior was studied in rats after subcutaneous administration of 32 uM/Kg of compound; 0/5; assay type: functional
Rattus norvegicus [6] = species on record: Rattus norvegicus; experiment: DOPAC (3,4-dihydroxyphenylacetic acid) content of rat striatum reflecting DA metabolism and turnover; assay type: functional; set-up: concentration or dose not given beside the values; summary of the method: as §1
D(2) dopamine receptor = D(2) dopamine receptor (Homo sapiens, UniProt P14416); experiment: In vitro binding affinity towards human Dopamine receptor D2A was determined in mouse fibroblast LtK cells using [3H]raclopride; assay type: cell-based
Sequence of D(2) dopamine receptor (P14416 whole entry): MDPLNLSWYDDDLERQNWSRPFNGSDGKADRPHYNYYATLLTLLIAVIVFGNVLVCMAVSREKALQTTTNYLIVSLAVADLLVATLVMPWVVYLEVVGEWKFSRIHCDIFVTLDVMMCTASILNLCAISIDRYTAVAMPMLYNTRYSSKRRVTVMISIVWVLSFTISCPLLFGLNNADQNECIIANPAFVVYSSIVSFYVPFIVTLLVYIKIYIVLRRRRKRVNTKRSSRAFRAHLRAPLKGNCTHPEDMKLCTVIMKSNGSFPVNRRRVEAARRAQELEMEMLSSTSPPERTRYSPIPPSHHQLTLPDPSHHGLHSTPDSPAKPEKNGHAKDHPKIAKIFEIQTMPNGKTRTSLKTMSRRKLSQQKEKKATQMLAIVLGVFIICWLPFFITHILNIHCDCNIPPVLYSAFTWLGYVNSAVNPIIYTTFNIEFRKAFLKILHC
Summary of the method: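 Membranes from Ltk− mouse fibroblasts stably expressing human D2A receptors, at 80–100 pM receptor. Buffer was 50 mM Tris-HCl, 120 mM NaCl, 5 mM KCl, 1.5 mM CaCl2, 4 mM MgCl2, 1 mM EDTA, pH 7.4. Incubation with [3H]raclopride was 60 min at 22 °C, in duplicate, with 1 μM (+)-butaclamol for nonspecific binding. Bound ligand was separated on GF/B filters; data were fitted by nonlinear regression.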

Rattus norvegicus [7] = experiment: Flat body posture behavior was studied in rats after subcutaneous administration of 32 uM/Kg of compound; 0/5; assay type: functional
Rattus norvegicus [8] = species on record: Rattus norvegicus; experiment: 5-HT content of rat hippocampus reflecting 5-HT metabolism and turnover; assay type: functional; set-up: concentration or dose not given beside the values; summary of the method: as §1
Rattus norvegicus [9] = species on record: Rattus norvegicus; experiment: DA (dopamine) content of rat striatum reflecting DA metabolism and turnover; assay type: functional; summary of the method: as §1
Rattus norvegicus [10] = species on record: Rattus norvegicus; experiment: HVA (Homovanillic acid)content of rat striatum reflecting DA metabolism and turnover; assay type: functional; set-up: concentration or dose not given beside the values
Rattus norvegicus [11] = species on record: Rattus norvegicus; experiment: 5-HIAA (5-Hydroxyindoleacetic acid) content of rat hippocampus reflecting 5-HT metabolism and turnover; assay type: functional; set-up: concentration or dose not given beside the values; summary of the method: as §1
Rattus norvegicus [12] = experiment: Cage leaving response was studied in rats after subcutaneous administration of 32 uM/Kg of compound; 4/5; assay type: functional
Rattus norvegicus [13] = experiment: Cage leaving response was studied in rats after subcutaneous administration of 32 uM/Kg of compound; 3/5; assay type: functional
Rattus norvegicus [14] = experiment: Flat body posture behavior was studied in rats after subcutaneous administration of 32 uM/Kg of compound; 5/5; assay type: functional
Rattus norvegicus [15] = experiment: Cage leaving response was studied in rats after subcutaneous administration of 32 uM/Kg of compound; 0/5; assay type: functional
Rattus norvegicus [16] = experiment: Forepaw treading (FPT) behavior was studied in rats after subcutaneous administration of 32 uM/Kg of compound; 5/5; assay type: functional
Rattus norvegicus [17] = experiment: Cage leaving response was studied in rats after subcutaneous administration of 32 uM/Kg of compound; 3/4; assay type: functional
Rattus norvegicus [18] = experiment: Flat body posture behavior was studied in rats after subcutaneous administration of 32 uM/Kg of compound; 0/4; assay type: functional
Summary of the method: (§2)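 Test compounds were given at 32 μmol/kg and the reference 5-HT1A agonist at 1 μmol/kg. Flat body posture, forepaw treading and hind limb abduction were each scored as absent or present. Values are animals showing the behavior out of animals tested, analysed by Fisher's exact test. Male Sprague–Dawley rats, 260–310 g.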

Rattus norvegicus [19] = experiment: Forepaw treading (FPT) behavior was studied in rats after subcutaneous administration of 32 uM/Kg of compound; 0/4; assay type: functional; summary of the method: as §2

Structure (SMILES)	Ki [1] [µM]	Ratio (Rattus norvegicus [2])	Ratio (Rattus norvegicus [3])	Change of body temperature (Rattus norvegicus [4]) [°C]	FPT (Rattus norvegicus [5])	Control (Rattus norvegicus [6]) [%]	Ki (D(2) dopamine receptor) [µM]	FBP (Rattus norvegicus [7])	Control (Rattus norvegicus [8]) [%]	Control (Rattus norvegicus [9]) [%]	Control (Rattus norvegicus [10]) [%]	Control (Rattus norvegicus [11]) [%]	Cage leaving (Rattus norvegicus [12])	Cage leaving (Rattus norvegicus [13])	FBP (Rattus norvegicus [14])	Cage leaving (Rattus norvegicus [15])	FPT (Rattus norvegicus [16])	Cage leaving (Rattus norvegicus [17])	FBP (Rattus norvegicus [18])	FPT (Rattus norvegicus [19])
CCCN(C(C)C)[C@@H]1CCc2cccc(O)c2[C@@H]1C	0.081	155	97	-0.3	0	116	0.614	0	96	74	225	93	4							
CCCN(CCC)[C@H]1CCc2ccccc2[C@H]1C	> 1	81	104	0.1	0	92		0	107	113	111	112		3						
CCCN(CCC)[C@@H]1CCc2cccc(C(=O)OC)c2[C@@H]1C		152	64	-2.7		167	0.0588		122	112	194	78			5	0	5			
CCCN(CCC)[C@@H]1CCc2cccc(-c3ccco3)c2[C@@H]1C	> 1	128	101	0.1		116			110	91	107	111						3	0	0
CCCN(CCC)[C@H]1CCc2cccc(-c3ccco3)c2[C@H]1C	0.044	98	107	0.1		102			108	103	109	121						3	0	0
CCCN(CCC)[C@@H]1CCc2cccc(C(=O)NC(C)C)c2[C@@H]1C	0.038	76	54	-2.5		74			123	99	94	66			5	0	5			

The next lines start with results.

Ki [1] [µM]	Structure (SMILES)	Ratio (Rattus norvegicus [2])	Ratio (Rattus norvegicus [3])	Change of body temperature (Rattus norvegicus [4]) [°C]	FPT (Rattus norvegicus [5])	Control (Rattus norvegicus [6]) [%]	Ki (D(2) dopamine receptor) [µM]	FBP (Rattus norvegicus [7])	Control (Rattus norvegicus [8]) [%]	Control (Rattus norvegicus [9]) [%]	Control (Rattus norvegicus [10]) [%]	Control (Rattus norvegicus [11]) [%]	Cage leaving (Rattus norvegicus [12])	Cage leaving (Rattus norvegicus [13])	FBP (Rattus norvegicus [14])	Cage leaving (Rattus norvegicus [15])	FPT (Rattus norvegicus [16])	Cage leaving (Rattus norvegicus [17])	FBP (Rattus norvegicus [18])	FPT (Rattus norvegicus [19])
0.236	CCCN(CCC)[C@H]1CCc2cccc(OS(=O)(=O)C(F)(F)F)c2[C@H]1C	99	80	0.1	0	107		0	97	107	99	91		3						
> 1	CCCN(CCC)[C@H]1CCc2cccc(C(=O)NC(C)C)c2[C@H]1C	74	92	0	0	59		0	104	82	76	97	4							
